Experimental data taken from ChEMBL document CHEMBL3797202, “Novel Oxindole Sulfonamides and Sulfamides: EPZ031686, the First Orally Bioavailable Small Molecule SMYD3 Inhibitor” (ACS Med Chem Lett, 2016).

Assays:
[1] = target: Histone-lysine N-methyltransferase, H3 lysine-79 specific (Homo sapiens) (UniProt Q8TEK3); assay: Inhibition of DOT1L (unknown origin) at 10 uM relative to control
[2] = target: Histone-lysine N-methyltransferase EZH2 (Homo sapiens) (UniProt Q15910); assay: Inhibition of EZH2 (unknown origin) at 10 uM relative to control
[3] = target: Histone-lysine N-methyltransferase PRDM9 (Homo sapiens) (UniProt Q9NQV7); assay: Inhibition of PRDM9 (unknown origin) at 10 uM relative to control
[4] = target: Protein arginine N-methyltransferase 8 (Homo sapiens) (UniProt Q9NR22); assay: Inhibition of PRMT8 (unknown origin) at 10 uM relative to control
[5] = target: T1, Histone-lysine N-methyltransferase SETD7 (Homo sapiens) (UniProt Q8WTS6); assay: Inhibition of SETD7 (unknown origin) at 10 uM relative to control
T1 sequence (whole entry): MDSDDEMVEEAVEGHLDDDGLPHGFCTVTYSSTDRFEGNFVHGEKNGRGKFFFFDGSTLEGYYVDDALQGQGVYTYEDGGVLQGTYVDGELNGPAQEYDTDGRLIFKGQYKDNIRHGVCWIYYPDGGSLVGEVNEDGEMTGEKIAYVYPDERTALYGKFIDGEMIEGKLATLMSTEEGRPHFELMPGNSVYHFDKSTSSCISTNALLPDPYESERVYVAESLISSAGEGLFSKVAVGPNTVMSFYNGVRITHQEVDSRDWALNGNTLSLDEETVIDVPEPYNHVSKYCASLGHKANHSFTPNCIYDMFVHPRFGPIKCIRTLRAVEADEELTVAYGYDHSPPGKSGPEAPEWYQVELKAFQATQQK

[6] = target: T2, Histone-lysine N-methyltransferase SUV39H1 (Homo sapiens) (UniProt O43463); assay: Inhibition of SUV39H1 (unknown origin) at 10 uM relative to control
T2 sequence (whole entry): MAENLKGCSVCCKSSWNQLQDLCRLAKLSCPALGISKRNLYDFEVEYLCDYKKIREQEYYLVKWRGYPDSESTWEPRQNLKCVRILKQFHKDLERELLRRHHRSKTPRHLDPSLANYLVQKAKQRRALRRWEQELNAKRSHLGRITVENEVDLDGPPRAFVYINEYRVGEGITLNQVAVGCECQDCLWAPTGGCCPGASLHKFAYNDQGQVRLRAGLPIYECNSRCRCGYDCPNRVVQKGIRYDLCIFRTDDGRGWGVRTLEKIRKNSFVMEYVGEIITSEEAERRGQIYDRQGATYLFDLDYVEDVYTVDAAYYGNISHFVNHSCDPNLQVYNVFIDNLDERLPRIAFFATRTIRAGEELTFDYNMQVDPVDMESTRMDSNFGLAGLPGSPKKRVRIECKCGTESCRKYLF

[7] = target: T3, Histone-lysine N-methyltransferase NSD3 (Homo sapiens) (UniProt Q9BZ95); assay: Inhibition of WHSC1L1 (unknown origin) at 10 uM relative to control
T3 sequence (whole entry): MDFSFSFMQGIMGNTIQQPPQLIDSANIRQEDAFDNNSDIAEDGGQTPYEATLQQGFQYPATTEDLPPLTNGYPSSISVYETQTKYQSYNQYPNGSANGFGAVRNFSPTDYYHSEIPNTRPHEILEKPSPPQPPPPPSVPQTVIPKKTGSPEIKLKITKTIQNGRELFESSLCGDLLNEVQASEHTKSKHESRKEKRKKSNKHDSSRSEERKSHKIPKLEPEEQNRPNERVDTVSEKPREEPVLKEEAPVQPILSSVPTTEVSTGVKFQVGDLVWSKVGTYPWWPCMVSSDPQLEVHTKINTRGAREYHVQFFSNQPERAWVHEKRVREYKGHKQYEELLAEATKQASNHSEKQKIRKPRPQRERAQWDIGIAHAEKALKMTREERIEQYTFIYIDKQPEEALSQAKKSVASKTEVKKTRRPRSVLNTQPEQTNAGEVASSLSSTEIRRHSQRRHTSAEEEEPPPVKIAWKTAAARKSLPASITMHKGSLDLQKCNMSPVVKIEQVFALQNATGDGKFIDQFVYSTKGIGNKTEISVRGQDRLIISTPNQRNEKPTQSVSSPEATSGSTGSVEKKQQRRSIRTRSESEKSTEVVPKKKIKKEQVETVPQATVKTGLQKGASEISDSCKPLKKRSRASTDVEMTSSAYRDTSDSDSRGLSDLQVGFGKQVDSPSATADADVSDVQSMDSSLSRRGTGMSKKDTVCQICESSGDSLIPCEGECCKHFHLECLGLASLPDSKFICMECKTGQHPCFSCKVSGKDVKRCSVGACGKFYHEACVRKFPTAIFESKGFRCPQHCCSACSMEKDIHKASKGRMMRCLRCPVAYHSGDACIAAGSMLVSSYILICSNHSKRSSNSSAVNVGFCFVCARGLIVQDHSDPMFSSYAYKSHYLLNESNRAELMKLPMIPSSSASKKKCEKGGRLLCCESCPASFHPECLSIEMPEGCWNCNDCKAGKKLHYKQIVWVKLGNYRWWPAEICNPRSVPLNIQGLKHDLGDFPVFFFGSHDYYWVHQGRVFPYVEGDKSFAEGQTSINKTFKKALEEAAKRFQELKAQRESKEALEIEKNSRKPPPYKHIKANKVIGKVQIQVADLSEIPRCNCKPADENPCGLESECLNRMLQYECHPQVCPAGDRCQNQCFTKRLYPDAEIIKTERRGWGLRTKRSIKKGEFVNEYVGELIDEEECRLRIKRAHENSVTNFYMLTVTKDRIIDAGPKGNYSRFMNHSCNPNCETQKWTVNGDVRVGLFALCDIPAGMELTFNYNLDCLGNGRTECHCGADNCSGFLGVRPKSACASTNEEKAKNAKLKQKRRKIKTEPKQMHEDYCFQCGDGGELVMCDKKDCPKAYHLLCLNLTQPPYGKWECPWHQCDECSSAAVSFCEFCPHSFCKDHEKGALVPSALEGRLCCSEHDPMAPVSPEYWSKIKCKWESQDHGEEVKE

[8] = Apparent permeability in human Caco2 cells at 10 uM incubated for 120 mins by LC-MS/MS analysis; type: ADME, cell-based; settings: Caco-2
Summary of the method: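 Caco-2 cell monolayers; permeability measured in the apical-to-basolateral direction, with an efflux ratio also determined.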

Sequence of Protein arginine N-methyltransferase 8 (Homo sapiens) (Q9NR22 2-394 limits assumed): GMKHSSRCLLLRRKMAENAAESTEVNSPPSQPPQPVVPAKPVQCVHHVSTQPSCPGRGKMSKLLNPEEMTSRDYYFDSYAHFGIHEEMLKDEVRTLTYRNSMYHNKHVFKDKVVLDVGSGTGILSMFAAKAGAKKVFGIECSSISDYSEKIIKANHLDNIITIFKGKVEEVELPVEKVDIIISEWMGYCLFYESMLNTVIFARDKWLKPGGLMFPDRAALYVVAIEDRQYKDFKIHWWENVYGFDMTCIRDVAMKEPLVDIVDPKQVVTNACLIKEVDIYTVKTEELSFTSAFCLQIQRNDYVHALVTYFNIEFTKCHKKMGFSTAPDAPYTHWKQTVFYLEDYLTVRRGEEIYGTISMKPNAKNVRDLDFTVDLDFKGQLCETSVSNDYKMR
Sequence of Histone-lysine N-methyltransferase EZH2 (Homo sapiens) (Q15910 whole entry, looked up): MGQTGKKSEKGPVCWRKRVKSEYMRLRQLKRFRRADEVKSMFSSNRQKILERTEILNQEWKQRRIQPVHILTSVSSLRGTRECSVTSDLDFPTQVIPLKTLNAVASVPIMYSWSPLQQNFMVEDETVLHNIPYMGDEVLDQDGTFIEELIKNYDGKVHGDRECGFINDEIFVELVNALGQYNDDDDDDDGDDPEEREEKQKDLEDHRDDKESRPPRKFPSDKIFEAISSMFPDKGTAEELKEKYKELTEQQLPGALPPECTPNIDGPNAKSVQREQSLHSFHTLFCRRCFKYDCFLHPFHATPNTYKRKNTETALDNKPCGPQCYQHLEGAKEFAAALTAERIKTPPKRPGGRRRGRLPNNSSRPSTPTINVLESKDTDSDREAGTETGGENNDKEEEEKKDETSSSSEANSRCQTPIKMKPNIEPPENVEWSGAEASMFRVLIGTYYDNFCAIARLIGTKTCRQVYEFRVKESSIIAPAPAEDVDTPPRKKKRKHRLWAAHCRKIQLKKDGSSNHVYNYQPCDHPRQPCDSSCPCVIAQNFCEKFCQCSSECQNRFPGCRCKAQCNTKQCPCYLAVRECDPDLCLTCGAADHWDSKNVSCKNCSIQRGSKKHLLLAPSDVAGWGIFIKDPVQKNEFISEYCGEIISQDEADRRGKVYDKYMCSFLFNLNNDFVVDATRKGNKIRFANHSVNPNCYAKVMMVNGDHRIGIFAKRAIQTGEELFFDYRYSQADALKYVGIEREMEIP
Sequence of Histone-lysine N-methyltransferase PRDM9 (Homo sapiens) (Q9NQV7 whole entry): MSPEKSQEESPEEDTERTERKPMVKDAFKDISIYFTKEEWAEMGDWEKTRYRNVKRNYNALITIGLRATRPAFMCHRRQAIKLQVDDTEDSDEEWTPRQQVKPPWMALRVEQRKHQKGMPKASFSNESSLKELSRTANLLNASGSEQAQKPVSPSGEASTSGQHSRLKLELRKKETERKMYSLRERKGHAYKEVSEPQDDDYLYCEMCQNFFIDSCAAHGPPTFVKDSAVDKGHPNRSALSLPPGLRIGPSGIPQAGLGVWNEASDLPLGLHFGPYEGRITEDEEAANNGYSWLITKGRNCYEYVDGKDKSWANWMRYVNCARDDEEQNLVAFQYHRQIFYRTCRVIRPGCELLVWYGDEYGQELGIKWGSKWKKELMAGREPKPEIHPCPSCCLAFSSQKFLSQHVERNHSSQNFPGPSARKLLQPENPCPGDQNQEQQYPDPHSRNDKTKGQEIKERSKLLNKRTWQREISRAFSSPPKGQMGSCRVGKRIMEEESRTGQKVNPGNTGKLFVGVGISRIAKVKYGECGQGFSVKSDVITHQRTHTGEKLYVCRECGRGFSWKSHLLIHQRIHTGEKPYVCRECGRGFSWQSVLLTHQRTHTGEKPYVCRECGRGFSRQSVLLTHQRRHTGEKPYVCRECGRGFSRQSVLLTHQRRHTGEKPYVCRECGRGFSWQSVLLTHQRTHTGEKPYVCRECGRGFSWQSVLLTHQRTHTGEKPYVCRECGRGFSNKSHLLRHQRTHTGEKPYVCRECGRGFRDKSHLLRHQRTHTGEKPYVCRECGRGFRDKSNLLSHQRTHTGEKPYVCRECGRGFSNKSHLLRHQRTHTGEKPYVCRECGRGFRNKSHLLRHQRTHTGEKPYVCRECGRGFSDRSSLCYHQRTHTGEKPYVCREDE
Sequence of Histone-lysine N-methyltransferase, H3 lysine-79 specific (Homo sapiens) (Q8TEK3 whole entry, looked up): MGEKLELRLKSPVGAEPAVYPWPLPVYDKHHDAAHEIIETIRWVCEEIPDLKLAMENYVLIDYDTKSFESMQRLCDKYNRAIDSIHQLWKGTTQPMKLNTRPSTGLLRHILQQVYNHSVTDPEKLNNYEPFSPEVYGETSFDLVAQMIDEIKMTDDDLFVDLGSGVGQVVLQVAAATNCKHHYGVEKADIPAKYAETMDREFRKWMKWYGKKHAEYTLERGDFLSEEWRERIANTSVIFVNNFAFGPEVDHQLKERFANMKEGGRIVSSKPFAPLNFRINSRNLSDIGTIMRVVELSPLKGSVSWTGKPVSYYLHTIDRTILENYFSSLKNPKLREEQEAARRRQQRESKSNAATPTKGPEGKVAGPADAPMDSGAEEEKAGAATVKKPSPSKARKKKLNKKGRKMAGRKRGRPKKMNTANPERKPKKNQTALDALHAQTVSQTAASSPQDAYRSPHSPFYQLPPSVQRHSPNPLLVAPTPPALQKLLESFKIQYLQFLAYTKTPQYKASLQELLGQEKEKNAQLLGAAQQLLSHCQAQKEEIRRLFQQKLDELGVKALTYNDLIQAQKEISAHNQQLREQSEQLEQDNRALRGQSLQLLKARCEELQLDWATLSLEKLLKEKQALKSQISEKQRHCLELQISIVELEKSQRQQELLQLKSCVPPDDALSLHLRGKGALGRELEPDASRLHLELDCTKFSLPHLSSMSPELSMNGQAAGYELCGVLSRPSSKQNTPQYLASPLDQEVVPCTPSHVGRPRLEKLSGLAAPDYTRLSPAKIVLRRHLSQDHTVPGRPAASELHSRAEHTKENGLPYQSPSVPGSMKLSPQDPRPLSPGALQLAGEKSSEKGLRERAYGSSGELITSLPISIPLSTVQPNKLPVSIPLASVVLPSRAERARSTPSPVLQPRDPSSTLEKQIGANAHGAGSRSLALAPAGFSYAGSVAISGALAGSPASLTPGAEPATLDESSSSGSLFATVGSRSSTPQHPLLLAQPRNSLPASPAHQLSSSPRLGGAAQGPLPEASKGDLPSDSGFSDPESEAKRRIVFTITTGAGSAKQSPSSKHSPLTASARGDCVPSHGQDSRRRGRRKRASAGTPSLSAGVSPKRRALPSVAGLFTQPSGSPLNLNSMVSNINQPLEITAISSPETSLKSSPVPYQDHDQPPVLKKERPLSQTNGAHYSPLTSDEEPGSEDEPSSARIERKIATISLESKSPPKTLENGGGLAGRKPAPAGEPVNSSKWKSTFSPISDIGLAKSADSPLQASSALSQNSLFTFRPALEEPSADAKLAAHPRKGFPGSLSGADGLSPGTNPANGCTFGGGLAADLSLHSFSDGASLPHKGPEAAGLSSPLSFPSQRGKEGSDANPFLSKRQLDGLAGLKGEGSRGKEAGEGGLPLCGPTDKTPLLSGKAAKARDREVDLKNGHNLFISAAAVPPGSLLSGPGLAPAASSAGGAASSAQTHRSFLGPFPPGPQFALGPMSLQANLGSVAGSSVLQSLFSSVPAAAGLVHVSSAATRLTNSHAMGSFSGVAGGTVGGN

Row | Structure (SMILES) | inhibition [1] [%] | inhibition [2] [%] | inhibition [3] [%] | inhibition [4] [%] | inhibition [5] [%] | inhibition [6] [%] | inhibition [7] [%] | Papp at 2 h, 10 µM [8] [nm/s]
1 | O=C1Cc2cc(C(=O)N[C@H]3C[C@H]4CC[C@@H](C3)N4S(=O)(=O)CC3CCN(CCCC(F)(F)F)CC3)c(Cl)cc2N1 | < 30 | < 30 | < 30 | < 30 | < 30 | < 30 | < 30 | 6.4
2 | O=C1Cc2cc(C(=O)N[C@H]3C[C@H]4CC[C@@H](C3)N4S(=O)(=O)N3CCC(NCc4ccccc4)CC3)c(Cl)cc2N1 | < 30 | < 30 | < 30 | < 30 | < 30 | < 30 | < 30 | 3.4
